In brackets after ≈: the same amount, converted by molar mass.
What was measured:
Bel-7402 = assay: Antitumor activity against human Bel7402 cells by MTT assay; format: functional, cell-based
Procedure, shortened: (§1)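 Screened in vitro by MTT assay on human gastric carcinoma BGC-823, nasopharyngeal carcinoma KB and hepatoma BEL-7402 cell lines; cis-diamminedichloroplatinum (DDP) served as positive control.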

KB = assay: Antitumor activity against human KB cells by MTT assay; format: functional, cell-based; procedure, shortened: as §1
BGC-823 = assay: Antitumor activity against human BGC823 cells by MTT assay; format: functional, cell-based; procedure, shortened: as §1
[1] = biological target: Acetylcholinesterase (Homo sapiens) (UniProt P22303); assay: Inhibition of acetylcholinesterase at 25 uM
Sequence of Acetylcholinesterase (Homo sapiens) (P22303 whole entry): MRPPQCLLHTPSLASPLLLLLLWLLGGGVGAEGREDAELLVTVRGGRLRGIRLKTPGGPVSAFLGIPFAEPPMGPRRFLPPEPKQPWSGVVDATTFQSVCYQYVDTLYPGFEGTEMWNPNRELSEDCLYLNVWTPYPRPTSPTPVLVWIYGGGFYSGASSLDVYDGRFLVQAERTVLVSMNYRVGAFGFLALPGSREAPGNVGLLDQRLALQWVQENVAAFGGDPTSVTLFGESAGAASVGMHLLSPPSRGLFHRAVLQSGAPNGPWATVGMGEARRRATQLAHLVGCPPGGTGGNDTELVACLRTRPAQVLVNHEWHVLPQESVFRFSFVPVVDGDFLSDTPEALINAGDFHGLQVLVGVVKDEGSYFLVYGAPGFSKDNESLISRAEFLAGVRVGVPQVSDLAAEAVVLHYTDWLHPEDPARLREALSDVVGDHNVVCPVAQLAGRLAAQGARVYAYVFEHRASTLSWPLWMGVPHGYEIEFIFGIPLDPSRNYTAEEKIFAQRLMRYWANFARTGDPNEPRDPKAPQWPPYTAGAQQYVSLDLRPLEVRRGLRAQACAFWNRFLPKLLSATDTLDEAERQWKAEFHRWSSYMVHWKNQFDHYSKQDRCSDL

N#C/C(=C\c1cc(O)c(O)c([N+](=O)[O-])c1)C(=O)N(c1ccccc1)c1ccccc1
IC50 (Bel-7402): 56.2 µg/mL (≈ 140 µM) | IC50 (KB): 104 µg/mL (≈ 259 µM) | IC50 (BGC-823): > 100 µg/mL | inhibition [1]: 7.38%

N#C/C(=C\c1cc(O)c(O)c([N+](=O)[O-])c1)C(=O)Nc1cccc(Cl)c1
IC50 (Bel-7402): 40.1 µg/mL (≈ 111 µM) | IC50 (KB): 72.7 µg/mL (≈ 202 µM) | IC50 (BGC-823): > 100 µg/mL | inhibition [1]: 4.37%

COc1ccc(NC(=O)/C(C#N)=C/c2cc(O)c(O)c([N+](=O)[O-])c2)cc1
IC50 (Bel-7402): > 100 µg/mL | IC50 (KB): 29.2 µg/mL (≈ 82.2 µM) | IC50 (BGC-823): 45.4 µg/mL (≈ 128 µM) | inhibition [1]: 4.64%

COc1cc(/C=C(\C#N)C(=O)Nc2cccc(Cl)c2)cc([N+](=O)[O-])c1O
IC50 (Bel-7402): 21.1 µg/mL (≈ 56.5 µM) | IC50 (KB): 56.6 µg/mL (≈ 151 µM) | IC50 (BGC-823): 26.1 µg/mL (≈ 69.8 µM) | inhibition [1]: 1.64%

N#C/C(=C\c1cc(O)c(O)c([N+](=O)[O-])c1)C(N)=O
IC50 (Bel-7402): > 100 µg/mL | IC50 (KB): > 100 µg/mL | IC50 (BGC-823): > 100 µg/mL | inhibition [1]: 1.09%

N#C/C(=C\c1cc(O)c(O)c([N+](=O)[O-])c1)C(=O)N1CCOCC1
IC50 (Bel-7402): > 100 µg/mL | IC50 (KB): > 100 µg/mL | IC50 (BGC-823): > 100 µg/mL | inhibition [1]: 3%

Cc1cccc(NC(=O)/C(C#N)=C/c2cc(O)c(O)c([N+](=O)[O-])c2)c1
IC50 (BGC-823): 5.6 µg/mL (≈ 16.5 µM) | inhibition [1]: 2.73%

N#C/C(=C\c1cc(O)c(O)c([N+](=O)[O-])c1)C(=O)N1CCCCC1
IC50 (Bel-7402): > 100 µg/mL | IC50 (KB): > 100 µg/mL | IC50 (BGC-823): > 100 µg/mL | inhibition [1]: 0.27%

COc1c(O)ccc(/C=C(\C#N)C(=O)Nc2cccc(Cl)c2)c1[N+](=O)[O-]
IC50 (Bel-7402): 65.3 µg/mL (≈ 175 µM) | IC50 (KB): > 100 µg/mL | IC50 (BGC-823): > 100 µg/mL | inhibition [1]: 2.19%

N#C/C(=C\c1cc(O)c(O)c([N+](=O)[O-])c1)C(=O)Nc1ccccc1Cl
IC50 (Bel-7402): 24 µg/mL (≈ 66.7 µM) | IC50 (KB): 37.4 µg/mL (≈ 104 µM) | IC50 (BGC-823): 10.5 µg/mL (≈ 29.2 µM) | inhibition [1]: 0.95%
